According to ChEMBL document CHEMBL5104191, “Identification of Novel 2,4,5-Trisubstituted Pyrimidines as Potent Dual Inhibitors of Plasmodial PfGSK3/PfPK6 with Activity against Blood Stage Parasites In Vitro” (J Med Chem, 2022):
pEC50, pIC50: −log10 of the molar value.

Key:
[1] = Inhibition of Plasmodium falciparum PK6 measured after 2 hrs by luciferin-based luminescence assay
[2] = test system: HepG2; assay: Cytotoxicity against human HepG2 cells assessed as reduction in cell viability at 2 uM measured after 48 hrs by cell titre glo luminescence assay; assay type: toxicity, cell-based; conditions: hepg2, 48 h
Outline: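 HepG2 cells in DMEM with 10% FBS, seeded at 4000 cells/well and incubated overnight at 37 °C, 5% CO2. Compound added in quadruplicate with constant DMSO, then 48 h incubation. Viability by CellTiter-Glo luminescence, reported as % viable cells; average of two experiments in quadruplicate.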

[3] = test system: Plasmodium falciparum; assay: Antiplasmodial activity against Plasmodium falciparum 3D7 infected in human erythrocytes assessed as reduction in parasite growth incubated for 72 hrs by SYBR green I fluorescence based assay; assay type: functional, organism-based; conditions: 3D7, 72 h
Outline: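 P. falciparum 3D7 synchronized by sorbitol at ring stage, set to 2% parasitemia and 2% hematocrit. Compounds dosed at 0–5 μM as 2-fold dilutions in triplicate. Controls were quinacrine 500 nM and 0.5% DMSO. Incubation 72 h at 37 °C in 3% O2/5% CO2/92% N2, then SYBR Green I lysis for 24 h in the dark. Fluorescence ex 485/em 535; normalized to controls; EC50 from dose–response fit.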

[4] = molecular target: T1, Glycogen synthase kinase 3 (Plasmodium falciparum (isolate 3D7)) (UniProt O77344); assay: Inhibition of Plasmodium falciparum GSK3 at 1 uM measured after 2 hrs by luciferin-based luminescence assay relative to control; values are per cent of control
T1 sequence (whole entry): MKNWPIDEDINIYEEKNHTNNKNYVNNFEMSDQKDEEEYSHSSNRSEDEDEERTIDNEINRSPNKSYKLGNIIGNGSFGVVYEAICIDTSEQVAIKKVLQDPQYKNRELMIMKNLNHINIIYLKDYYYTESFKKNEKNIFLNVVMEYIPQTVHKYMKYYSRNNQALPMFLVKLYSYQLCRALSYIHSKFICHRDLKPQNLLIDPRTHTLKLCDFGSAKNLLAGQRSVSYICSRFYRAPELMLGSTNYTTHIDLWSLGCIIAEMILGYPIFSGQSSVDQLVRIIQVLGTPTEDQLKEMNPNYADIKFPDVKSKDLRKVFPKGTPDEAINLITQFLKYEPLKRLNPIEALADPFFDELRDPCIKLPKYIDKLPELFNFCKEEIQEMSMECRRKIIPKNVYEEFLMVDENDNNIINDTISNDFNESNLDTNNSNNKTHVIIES

[5] = test system: Plasmodium falciparum; assay: Inhibition of Plasmodium falciparum PK6 at 1 uM measured after 2 hrs by luciferin-based luminescence assay relative to control; values are per cent of control
[6] = test system: Plasmodium falciparum; assay: Antiplasmodial activity against blood stage plasmodium falciparum assessed as inhibition of parasite growth; assay type: functional, organism-based
[7] = Kinetic solubility of the compound in PBS buffer at pH 7.4; assay type: physicochemical
[8] = Inhibition of Plasmodium falciparum PKG incubated for 30 mins […]

SMILES: N#Cc1cnc(Nc2ccc(C(=O)N3CCC(N4CCCC4)CC3)cc2)nc1-c1cc2ccccc2s1
- pIC50 [1]: 7.11
- cell viability remaining [2]: 84%
- pEC50 [3]: 6.49

SMILES: O=C(c1ccc(Nc2ncc(Cl)c(-c3cc4ccccc4s3)n2)cc1)N1CCC(N2CCCC2)CC1
- pIC50 [1]: 7.72
- cell viability remaining [2]: 61%
- pEC50 [3]: 6.00

SMILES: O=C(c1ccc(Nc2nccc(-c3cc4ccccc4s3)n2)cc1)N1CCC(N2CC[C@@H](O)C2)CC1
- pIC50 [1]: 6.61

SMILES: O=C(c1ccc(Nc2nccc(-c3ccco3)n2)cc1)N1CCC(N2CCCC2)CC1
- pIC50 [1]: 6.11

SMILES: O=C(c1ccc(Nc2ncc(C3CC3)c(-c3cc4ccccc4s3)n2)cc1)N1CCC(N2CCCC2)CC1
- pIC50 [1]: 6.94
- cell viability remaining [2]: 55%
- pEC50 [3]: 6.19

SMILES: CN1CCC(NC(=O)c2ccc(Nc3nccc(-c4cc5ccccc5s4)n3)cc2)CC1
- pIC50 [1]: 6.47

SMILES: O=C(c1ccc(Nc2nccc(-c3cc4ccccc4s3)n2)cc1)N1CCNCC1
- pIC50 [1]: 6.40

SMILES: Cc1cnc(Nc2ccc(C(=O)N3CCC(N4CCCC4)CC3)cc2)nc1-c1cc2ccccc2s1
- pIC50 [1]: 7.35
- cell viability remaining [2]: 66%
- pEC50 [3]: 6.12

SMILES: Cc1ccc(-c2nc(Nc3ccc(C(=O)NCCCN4CCOCC4)cc3)ncc2Cl)s1
- pIC50 [1]: 7.80
- cell viability remaining [2]: 54%
- pEC50 [3]: 5.59

SMILES: O=C(c1ccc(Nc2nccc(-c3cc4ccccc4s3)n2)cc1)N1CCC(N2CCCCC2)CC1
- pIC50 [1]: 6.94

SMILES: O=C(NCCCN1CCOCC1)c1ccc(Nc2nccc(-c3cc4ccccc4s3)n2)cc1
- pIC50 [1]: 6.81

SMILES: COc1cnc(Nc2ccc(C(=O)N3CCC(N4CCCC4)CC3)cc2)nc1-c1cc2ccccc2s1
- pIC50 [1]: 6.53

SMILES: c1ccc(CNc2nccc(-c3cc4ccccc4s3)n2)cc1
- residual activity [4]: 100%

SMILES: Cc1ccc(-c2ccnc(Nc3ccc(C(=O)N4CCC(N5CCCC5)CC4)cc3)n2)s1
- pIC50 [1]: 6.65

SMILES: O=C(c1ccc(Nc2nccc(-c3cc4ccccc4s3)n2)cc1)N1CCC(N2CC[C@H](O)C2)CC1
- pIC50 [1]: 6.58

SMILES: COc1ccccc1Nc1nccc(-c2cc3ccccc3s2)n1
- residual activity [4]: 100%

SMILES: CN1CCN(CCCNC(=O)c2ccc(Nc3nccc(-c4cc5ccccc5s4)n3)cc2)CC1
- pIC50 [1]: 6.82

SMILES: O=C(NC1CC1)c1ccc(Nc2nccc(-c3cc4ccccc4s3)n2)cc1
- pIC50 [1]: 6.39

SMILES: Clc1ccc(Nc2nccc(-c3cc4ccccc4s3)n2)cc1
- residual activity [5]: 92%
- residual activity [4]: 89%

SMILES: O=C(c1ccc(Nc2nccc(-c3ccc(COCC(F)(F)F)s3)n2)cc1)N1CCC(N2CCCC2)CC1
- pIC50 [1]: 6.53
- cell viability remaining [2]: 87%
- pEC50 [3]: 6.09

SMILES: COc1cccc(Nc2nccc(-c3cc4ccccc4s3)n2)c1
- residual activity [4]: 97%

SMILES: CN(C)CCCNC(=O)c1ccc(Nc2nccc(-c3cc4ccccc4s3)n2)cc1
- pIC50 [1]: 6.50

SMILES: O=C(c1ccc(Nc2nccc(-c3ccc(CO)s3)n2)cc1)N1CCC(N2CCCC2)CC1
- pIC50 [1]: 6.25

SMILES: O=C(c1ccc(Nc2ncc(Br)c(-c3cc4ccccc4s3)n2)cc1)N1CCC(N2CCCC2)CC1
- pIC50 [1]: 7.24
- cell viability remaining [2]: 47%
- pEC50 [3]: 6.52

SMILES: O=C(NCCCN1CCOCC1)c1ccc(Nc2ncc(Cl)c(-c3ccc(Cl)s3)n2)cc1
- pIC50 [1]: 8.10
- cell viability remaining [2]: 65%
- pEC50 [3]: 5.85

SMILES: CN1CCN(C(=O)c2ccc(Nc3nccc(-c4cc5ccccc5s4)n3)cc2)CC1
- pIC50 [1]: 6.47

SMILES: CCCN(C)C1CCN(C(=O)c2ccc(Nc3nccc(-c4cc5ccccc5s4)n3)cc2)CC1
- pIC50 [1]: 6.74

SMILES: O=C(c1ccc(Nc2nccc(-c3ccccc3)n2)cc1)N1CCC(N2CCCC2)CC1
- pIC50 [1]: 6.48

SMILES: c1ccc2sc(-c3ccnc(Nc4ccc(CN5CCC(N6CCCC6)CC5)cc4)n3)cc2c1
- pIC50 [1]: 6.76
- cell viability remaining [2]: 97%
- pEC50 [3]: 7.22

SMILES: Cc1ccc(-c2nc(Nc3ccc(C(=O)N4CCC(N5CCCC5)CC4)cc3)ncc2C)s1
- pIC50 [1]: 7.55

SMILES: Cn1cc(-c2ccnc(Nc3ccc(C(=O)N4CCC(N5CCCC5)CC4)cc3)n2)cn1
- pIC50 [1]: 6.19

SMILES: O=C(c1ccc(Nc2ncc(F)c(-c3cc4ccccc4s3)n2)cc1)N1CCC(N2CCCC2)CC1
- pIC50 [1]: 7.18
- cell viability remaining [2]: 79%
- pEC50 [3]: 6.22

SMILES: O=C(c1ccc(Nc2nccc(-c3nccs3)n2)cc1)N1CCC(N2CCCC2)CC1
- pIC50 [1]: 6.74

SMILES: O=C(c1ccc(Nc2nccc(-c3ccc(Cl)c(Cl)c3)n2)cc1)N1CCC(N2CCCC2)CC1
- pIC50 [1]: 6.42

SMILES: O=C(c1ccc(Nc2nccc(-c3cccs3)n2)cc1)N1CCC(N2CCCC2)CC1
- pIC50 [1]: 6.63

SMILES: O=C(O)c1ccc(Nc2nccc(-c3cc4ccccc4s3)n2)cc1
- residual activity [4]: 33%

SMILES: Clc1ccccc1Nc1nccc(-c2cc3ccccc3s2)n1
- residual activity [4]: 100%

SMILES: CC(C)n1cnc2c(NCc3ccccc3)nc(NCCO)nc21
- pIC50 [6]: 3.89

SMILES: COC(=O)c1ccc(Nc2nccc(-c3cc4ccccc4s3)n2)cc1
- residual activity [5]: 78%
- residual activity [4]: 71%

SMILES: Cc1cnc(Nc2ccc(C(=O)NCCCN3CCOCC3)cc2)nc1-c1ccc(Cl)s1
- pIC50 [1]: 7.92

SMILES: O=C(c1ccc(Nc2nccc(-c3ccc(Cl)s3)n2)cc1)N1CCC(N2CCCC2)CC1
- pIC50 [1]: 6.89

SMILES: O=C(c1ccc(Nc2nccc(-c3ccc4ccccc4c3)n2)cc1)N1CCC(N2CCCC2)CC1
- pIC50 [1]: 6.44
- cell viability remaining [2]: 82%
- pEC50 [3]: 6.27

SMILES: Cc1cnc(Nc2ccc(C(=O)N3CCC(N4CCCC4)CC3)cc2)nc1-c1ccc(Cl)s1
- pIC50 [1]: 7.85
- cell viability remaining [2]: 65%
- pEC50 [3]: 6.24

SMILES: O=C(c1ccc(Nc2nccc(-c3ccc(-c4ccccc4)s3)n2)cc1)N1CCC(N2CCCC2)CC1
- pIC50 [1]: 6.38

SMILES: O=C(c1ccc(Nc2nccc(-c3cc4ccccc4s3)n2)cc1)N1CCC(N2CCCC2)CC1
- pIC50 [1]: 6.34
- cell viability remaining [2]: 103%
- pEC50 [3]: 6.55
- Kinetic_solubility [7]: 19.4 µg/mL

SMILES: COc1ccc(Nc2nccc(-c3cc4ccccc4s3)n2)cc1
- residual activity [5]: 88%
- residual activity [4]: 97%

SMILES: Clc1cccc(Nc2nccc(-c3cc4ccccc4s3)n2)c1
- residual activity [4]: 89%

SMILES: CN(C)C1CCN(C(=O)c2ccc(Nc3nccc(-c4cc5ccccc5s4)n3)cc2)CC1
- pIC50 [1]: 6.67

SMILES: Cc1ccc(-c2nc(Nc3ccc(C(=O)N4CCC(N5CCCC5)CC4)cc3)ncc2Cl)s1
- pIC50 [1]: 7.85

SMILES: c1ccc(Nc2nccc(-c3cc4ccccc4s3)n2)cc1
- residual activity [4]: 100%

SMILES: Cc1cn2c(-c3ccnc(NCC4CC4)n3)c(-c3ccc(F)c(NS(C)(=O)=O)c3)nc2cc1CN(C)C
- pIC50 [8]: 8.68

SMILES: CS(=O)(=O)CCCNC(=O)c1ccc(Nc2nccc(-c3cc4ccccc4s3)n2)cc1
- pIC50 [1]: 6.67

SMILES: O=C(c1ccc(Nc2nccc(-c3cc4ccccc4o3)n2)cc1)N1CCC(N2CCCC2)CC1
- pIC50 [1]: 6.50

SMILES: O=C(c1ccc(Nc2ncc(Cl)c(-c3ccc(Cl)s3)n2)cc1)N1CCC(N2CCCC2)CC1
- pIC50 [1]: 7.96
- cell viability remaining [2]: 34%
- pEC50 [3]: 6.26
